Data published in ChEMBL document CHEMBL5303300, “EUbOPEN Chemogenomics Library - Multiplex” (2023).
“And” between values parts separate entries of the source, which are not always exact repeats. Identical values can stand only once.

Key:
Assay type in all cases: toxicity, cell-based
[1] = test system: Fibroblast; assay: Multiplex assay against human fibroblast; conditions: number of replicates 2
In short: (§1)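 Four dyes were applied at seeding to live cells: Hoechst33342, BioTracker Green Microtubule Cytoskeleton Dye, MitoTracker Red and Annexin V Alexa Fluor 680. Imaging after compound addition used a CQ1 microscope at 37°C and 5% CO2. CellPathfinder machine-learning gating then sorted cells into Hoechst high-intensity objects or normal cells, normal cells into healthy, pyknosed or fragmented nuclei, and pyknosed cells into mitotic or apoptotic, with tubulin, mitochondrial-mass and membrane-permeability phenotypes given as per cents of healthy-nucleus cells.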

[2] = test system: HEK-293T; assay: Multiplex assay against HEK293T; conditions: human, number of replicates 2; in short: as §1
[3] = test system: U2OS; assay: Multiplex assay against U2OS; conditions: human, number of replicates 2; in short: as §1
[4] = 12 h, 1 µM, compound concentration 1 uM
[5] = 12 h, 10 µM, compound concentration 10 uM
[6] = 24 h, 1 µM, compound concentration 1 uM
[7] = 24 h, 10 µM, compound concentration 10 uM
[8] = 48 h, 1 µM, compound concentration 1 uM
[9] = 48 h, 10 µM, compound concentration 10 uM

## CN(C)C/C=C/C(=O)Nc1ccc(C(=O)N2CCCC(Nc3ncc(Cl)c(-c4c[nH]c5ccccc45)n3)C2)cc1 (centres undefined)
[1]; [4]
  Population Apoptotic (%): 40% and 56%
  Population Fragmented Nuclei (%): 10% and 12%
  Population Healthy Nuclei (%): 68% and 67%
  Population Hoechst High Intensity Objects (%): 0%
  Population Membrane Permeable-Phenotype (%): 3% and 5%
  Population Mitochondria Different-Phenotype (%): 0% and 2%
  Population Mitotic Cells (%): 59% and 43%
  Population Normal (%): 99% and 100%
  Population Pyknosed Nuclei (%): 21% and 20%
  Population Tubulin-Different-Phenotype (%): 11% and 13%
  Total Cell Count: 174 and 157
[1]; [5]
  Population Apoptotic (%): 63% and 53%
  Population Fragmented Nuclei (%): 10% and 20%
  Population Healthy Nuclei (%): 42% and 50%
  Population Hoechst High Intensity Objects (%): 0%
  Population Membrane Permeable-Phenotype (%): 0% and 9%
  Population Mitochondria Different-Phenotype (%): 21% and 24%
  Population Mitotic Cells (%): 36% and 46%
  Population Normal (%): 99%
  Population Pyknosed Nuclei (%): 46% and 29%
  Population Tubulin-Different-Phenotype (%): 78% and 70%
  Total Cell Count: 131 and 175
[1]; [6]
  Population Apoptotic (%): 76% and 71%
  Population Fragmented Nuclei (%): 17% and 12%
  Population Healthy Nuclei (%): 49% and 56%
  Population Hoechst High Intensity Objects (%): 0%
  Population Membrane Permeable-Phenotype (%): 10% and 8%
  Population Mitochondria Different-Phenotype (%): 2% and 1%
  Population Mitotic Cells (%): 23% and 28%
  Population Normal (%): 100%
  Population Pyknosed Nuclei (%): 33% and 31%
  Population Tubulin-Different-Phenotype (%): 18% and 19%
  Total Cell Count: 151 and 166
[1]; [7]
  Population Apoptotic (%): 78% and 64%
  Population Fragmented Nuclei (%): 8% and 14%
  Population Healthy Nuclei (%): 30% and 41%
  Population Hoechst High Intensity Objects (%): 1%
  Population Membrane Permeable-Phenotype (%): 2% and 8%
  Population Mitochondria Different-Phenotype (%): 43% and 36%
  Population Mitotic Cells (%): 21% and 35%
  Population Normal (%): 98%
  Population Pyknosed Nuclei (%): 61% and 43%
  Population Tubulin-Different-Phenotype (%): 72% and 71%
  Total Cell Count: 125 and 173
[1]; [8]
  Population Apoptotic (%): 79% and 85%
  Population Fragmented Nuclei (%): 11% and 14%
  Population Healthy Nuclei (%): 47% and 50%
  Population Hoechst High Intensity Objects (%): 0%
  Population Membrane Permeable-Phenotype (%): 19% and 17%
  Population Mitochondria Different-Phenotype (%): 1% and 5%
  Population Mitotic Cells (%): 20% and 14%
  Population Normal (%): 100% and 99%
  Population Pyknosed Nuclei (%): 41% and 35%
  Population Tubulin-Different-Phenotype (%): 27% and 20%
  Total Cell Count: 161 and 139
[1]; [9]
  Population Apoptotic (%): 92% and 87%
  Population Fragmented Nuclei (%): 11% and 14%
  Population Healthy Nuclei (%): 15% and 21%
  Population Hoechst High Intensity Objects (%): 0%
  Population Mitochondria Different-Phenotype (%): 22% and 28%
  Population Mitotic Cells (%): 7% and 12%
  Population Normal (%): 99%
  Population Pyknosed Nuclei (%): 73% and 63%
  Population Tubulin-Different-Phenotype (%): 83% and 74%
  Total Cell Count: 117 and 161
[2]; [4]
  Population Apoptotic (%): 55% and 71%
  Population Fragmented Nuclei (%): 6% and 2%
  Population Healthy Nuclei (%): 72% and 69%
  Population Hoechst High Intensity Objects (%): 14% and 16%
  Population Membrane Permeable-Phenotype (%): 3% and 1%
  Population Mitochondria Different-Phenotype (%): 63% and 58%
  Population Mitotic Cells (%): 44% and 28%
  Population Normal (%): 85% and 83%
  Population Pyknosed Nuclei (%): 20% and 28%
  Population Tubulin-Different-Phenotype (%): 83% and 79%
  Total Cell Count: 354 and 300
[2]; [5]
  Population Apoptotic (%): 69% and 84%
  Population Fragmented Nuclei (%): 5% and 11%
  Population Healthy Nuclei (%): 67% and 68%
  Population Hoechst High Intensity Objects (%): 29% and 21%
  Population Membrane Permeable-Phenotype (%): 5% and 2%
  Population Mitochondria Different-Phenotype (%): 63% and 70%
  Population Mitotic Cells (%): 30% and 15%
  Population Normal (%): 70% and 78%
  Population Pyknosed Nuclei (%): 26% and 20%
  Population Tubulin-Different-Phenotype (%): 88% and 85%
  Total Cell Count: 280 and 375
[2]; [6]
  Population Apoptotic (%): 73% and 75%
  Population Fragmented Nuclei (%): 6% and 5%
  Population Healthy Nuclei (%): 75% and 74%
  Population Hoechst High Intensity Objects (%): 17% and 19%
  Population Membrane Permeable-Phenotype (%): 2% and 0%
  Population Mitochondria Different-Phenotype (%): 68% and 60%
  Population Mitotic Cells (%): 26% and 25%
  Population Normal (%): 82% and 80%
  Population Pyknosed Nuclei (%): 17% and 20%
  Population Tubulin-Different-Phenotype (%): 80% and 68%
  Total Cell Count: 318 and 268
[2]; [7]
  Population Apoptotic (%): 89% and 91%
  Population Fragmented Nuclei (%): 7% and 10%
  Population Healthy Nuclei (%): 75% and 71%
  Population Hoechst High Intensity Objects (%): 28% and 25%
  Population Membrane Permeable-Phenotype (%): 5% and 2%
  Population Mitochondria Different-Phenotype (%): 78% and 79%
  Population Mitotic Cells (%): 10% and 8%
  Population Normal (%): 71% and 74%
  Population Pyknosed Nuclei (%): 17%
  Population Tubulin-Different-Phenotype (%): 88% and 86%
  Total Cell Count: 313 and 357
[2]; [8]
  Population Apoptotic (%): 85% and 78%
  Population Fragmented Nuclei (%): 9% and 4%
  Population Healthy Nuclei (%): 75% and 77%
  Population Hoechst High Intensity Objects (%): 22% and 15%
  Population Membrane Permeable-Phenotype (%): 0% and 1%
  Population Mitochondria Different-Phenotype (%): 76% and 69%
  Population Mitotic Cells (%): 14% and 21%
  Population Normal (%): 77% and 84%
  Population Pyknosed Nuclei (%): 15% and 17%
  Population Tubulin-Different-Phenotype (%): 81% and 77%
  Total Cell Count: 284 and 272
[2]; [9]
  Population Apoptotic (%): 75% and 83%
  Population Fragmented Nuclei (%): 8% and 17%
  Population Healthy Nuclei (%): 54%
  Population Hoechst High Intensity Objects (%): 24% and 26%
  Population Membrane Permeable-Phenotype (%): 1% and 5%
  Population Mitochondria Different-Phenotype (%): 75% and 70%
  Population Mitotic Cells (%): 25% and 16%
  Population Normal (%): 75% and 73%
  Population Pyknosed Nuclei (%): 36% and 28%
  Population Tubulin-Different-Phenotype (%): 83% and 82%
  Total Cell Count: 362 and 446
[3]; [4]
  Population Apoptotic (%): 28% and 47%
  Population Healthy Nuclei (%): 61% and 77%
  Population Hoechst High Intensity Objects (%): 0%
  Population Membrane Permeable-Phenotype (%): 7% and 3%
  Population Mitochondria Different-Phenotype (%): 3%
  Population Mitotic Cells (%): 71% and 52%
  Population Normal (%): 100%
  Population Pyknosed Nuclei (%): 16% and 15%
  Population Tubulin-Different-Phenotype (%): 88% and 93%
[3]; [5]
  Population Apoptotic (%): 66% and 86%
  Population Fragmented Nuclei (%): 20% and 10%
  Population Healthy Nuclei (%): 44% and 40%
  Population Hoechst High Intensity Objects (%): 0%
  Population Membrane Permeable-Phenotype (%): 0% and 22%
  Population Mitotic Cells (%): 33% and 13%
  Population Normal (%): 100% and 99%
  Population Pyknosed Nuclei (%): 36% and 48%
  Population Tubulin-Different-Phenotype (%): 81% and 57%
[3]; [6]
  Population Apoptotic (%): 70% and 76%
  Population Fragmented Nuclei (%): 19% and 8%
  Population Healthy Nuclei (%): 52% and 67%
  Population Hoechst High Intensity Objects (%): 0%
  Population Membrane Permeable-Phenotype (%): 10% and 3%
  Population Mitochondria Different-Phenotype (%): 0% and 1%
  Population Mitotic Cells (%): 30% and 23%
  Population Normal (%): 100%
  Population Pyknosed Nuclei (%): 27% and 23%
  Population Tubulin-Different-Phenotype (%): 89% and 95%
[3]; [7]
  Population Apoptotic (%): 93% and 80%
  Population Fragmented Nuclei (%): 8% and 17%
  Population Hoechst High Intensity Objects (%): 5% and 0%
  Population Membrane Permeable-Phenotype (%): 58% and 22%
  Population Normal (%): 94% and 100%
  Population Pyknosed Nuclei (%): 80% and 43%
  Population Tubulin-Different-Phenotype (%): 76% and 100%
[3]; [8]
  Population Apoptotic (%): 90% and 83%
  Population Fragmented Nuclei (%): 12% and 7%
  Population Healthy Nuclei (%): 74% and 75%
  Population Hoechst High Intensity Objects (%): 0%
  Population Membrane Permeable-Phenotype (%): 3% and 5%
  Population Mitochondria Different-Phenotype (%): 1% and 3%
  Population Mitotic Cells (%): 10% and 16%
  Population Normal (%): 100%
  Population Pyknosed Nuclei (%): 13% and 16%
  Population Tubulin-Different-Phenotype (%): 98% and 97%
[3]; [9]
  Population Apoptotic (%): 92% and 69%
  Population Healthy Nuclei (%): 13% and 20%
  Population Hoechst High Intensity Objects (%): 1% and 0%
  Population Membrane Permeable-Phenotype (%): 91% and 40%
  Population Mitochondria Different-Phenotype (%): 83% and 60%
  Population Normal (%): 98% and 100%
  Population Pyknosed Nuclei (%): 79% and 52%
  Population Tubulin-Different-Phenotype (%): 100%
